Test results: the EternaBench riboswitch data

System: MS2 coat protein
Test: apparent Kd, MS2 coat protein; higher = weaker binding; RNA-MaP array; FMN 200 µM where present
How it was run: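 Stalled E. coli RNA polymerase transcribed each design on Illumina sequencing-chip clusters. The clusters were titrated with SNAP-549-labelled MS2 coat protein, starting at 0.7 or 1.5 nM and doubling up to 3 µM, first without ligand and then with constant ligand, in 100 mM Tris-HCl pH 7.5, 80 mM KCl, 4 mM MgCl2, BSA, DTT, yeast tRNA and Tween-20. Green signal was normalised to red-channel RNA signal and to the control-cluster median Fmax. The apparent Kd is the median of filtered binding-curve fits made for each cluster.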

[1] = designed as: OFF switch for flavin mononucleotide, no ligand
[2] = ligand present: flavin mononucleotide, designed as: OFF switch for flavin mononucleotide
[3] = designed as: ON switch for flavin mononucleotide, no ligand
[4] = ligand present: flavin mononucleotide, designed as: ON switch for flavin mononucleotide

Sequence	apparent Kd [1] [nM]	apparent Kd [2] [nM]	apparent Kd [3] [nM]	apparent Kd [4] [nM]
GUUGUCUAUGUAGGAUAUGCGAGGCGAGGCCUCGCAGAAGGACAUGAGGAUCACCCAUGUAUUGCGGUCUGCGUUCAGAUCGCU	32.9	286	–	–
AGCUACGUUUCGUAGCAGUGUCAUCGAGAAGGCCCUUACGUGACAACAUGAGGAUCACCCAUGUGGGAGGAUAUCGAUGAUACA	–	–	11.8	11.5
GCUCUAUGCUAGAAGGCGUGAAACAUGAGGAUCACCCAUGUCAGAGAUAUGAGGAUAUGGCAUAGAGCAAAAGACGGAAACGUC	–	–	18.7	5.25
UGUACUAUAAGGUUAAUUGUAUAUUGAGAAGGCAUUCACAUGAGGAUCACCCAUGUAACAUGGGAUGAGGAUAUCAUUUUGUAC	–	–	232	32.6
GUUCUGCCUCCUGCCGGAACAUGAGGAUCACCCAUGUUGCCUGAGGAUAUCCUAUGGCGCCCACAGGAGAAGGCGGGCAACAUA	38.1	233	–	–
CGGUUGCGAGGAUAUAUGACAUGUUGCGCCGGAACUCCGCCACAUGAGGAUCACCCAUGUAGAAGGCGCAACUU	14.4	15.3	–	–
UGGACCGAGCUAUCGGUUGACUGGGAGGAUAUGACAUGAGGAUCACCCAUGUGGGAUCUAAAUUGUCAGAAGGCUCGUUCUGGG	–	234	–	–
AGUGCUAGAGGAUAUGCAGUGGCGUUCUGUAUUCACAGCUCACAUGAGGAUCACCCAUGUAGAAGGCUAGCUAC	23.6	106	–	–
AAGGCGUCAGGAUAUCCAAUAUAUGACAUGAGGAUCACCCAUGUUUCCACUCGUACCUCCGGAGAAGGGACGAAUA	29.1	27.5	–	–
UUUAUAUAGUAAGGAUAUGUAUUAUGUUUAUCAACAGAAGGUACUGACAUGAGGAUCACCCAUGUUUUAGUGUGGGCAUGUAGU	218	301	–	–
CUGUGACGGAUCCAGAAUUACAACAUGAGGAUCACCCAUGUACAGGAUAUCGGGUUGAUAGGCGCCGAGAAGGGUAUGAUCACG	137	121	–	–
ACCAAUGCAGGAUAUACAUGAGGAUCACCCAUGUAUAACCUACAUAGAUGAUUAUCAUGUAGAAGGGCAUUGGA	11.7	8.43	–	–
UAAUAAUUAUGAGGAUAUAUACAACAUGAGGAUCACCCAUGUACCCAUGUAGUAGAAGGCAUAUUUUUAGUUAAUAAUAUAACU	–	–	82.2	33
UAUAUAUAAUAUAUUAACAUGAGGAUCACCCAUGUCGCUAGACAGGAUAUAUUUUAUUUUUUUAAGUAGAAGGGUCAUAUAAUU	–	–	63.7	86.1
AACAGUACAGGAUAUACAUGAGGAUCACCCAUGUGAAGAUUAAGUGGUGUACCACUAAGUAGAAGGGUACUGGA	28.8	126	–	–
GCUGACGAUGUAGGAUAUCAGUAUAAUAAAUACUGAGAAGGACAUGAGGAUCACCCAUGUAAACUCCGUCAGCAGAGGAAACUC	19.6	24.1	–	–
GUGCCUAACUAGAAGGCCCAAUGCAAAGCAUCGGGAGGAUAUGGGUUUAAUAAAUAAACAUGAGGAUCACCCAUGUGGCACAAA	–	–	–	10.4
CGGCGCUGUCGAGAGGAUAUGCGGUGAUGGACAUGAGGAUCACCCAUGUUAGCGAUAGCAUUACGGUAGAAGGCUCUACAGCUGC	–	–	34.7	16.3
AGUGAAUGUACAGGAUAUGCUGGACUUUGUCCAGCAGAAGGGUAUUAACAUGAGGAUCACCCAUGUUCAUUCACCAAAUUUAAU	–	–	38.8	8.3

Sequence	apparent Kd [1] [nM]	apparent Kd [2] [nM]	apparent Kd [3] [nM]	apparent Kd [4] [nM]
UUUAUUUUGCAAGGAUAUGUUUAAUUUUAGUUUCCUUAAACAUGAGGAUCACCCAUGUUAUACUUACAGAAGGUGCAUAAUUUU	90.6	52.5	–	–
CUGCUGGAGCUUUGCUUUAGUCGUACAUGAGGAUCACCCAUGUAGGAUAUGGUAGGCUUUGCUUACCAGAAGGAUAGAGUGGUC	93.5	40.6	–	–
CGGCGGAAAGGAUAUGCAUUAAUAUCCAAAUGUGGGCCACGACAUGAGGAUCACCCAUGUAGAAGGUUCAGCCG	15.3	13.9	–	–
GUCAGCUCGUGAGGAUAUACAUGUGCUGGAAACAGCACUAUUAAGUUCACAUGAGGAUCACCCAUGUAGAAGGCACGAGCUGAU	15.7	20.3	–	–
AGAAAACAUGAGGAUCACCCAUGUGAGGAUAUCGAUGUCCAAGCCCGGGUGCGGGACUCGAGAAGGCACUUGGG	55.7	36.8	–	–
CCUGUACAUGAGGAUCACCCAUGUUAGGAUAUUCAGCCCGUCGAGUAUAAGGGUUUAAGAAGAAGGGACGUGGC	15.4	16.1	–	–
GCCUGAUCCACUUUAGGCCCAGACAGAAGGGCACACGGUCUAAGUCACAUGAGGAUCACCCAUGUGCAGGAUAUGUCUCGACUC	8.88	26.2	–	–
GGCGUGUUAGGAUAUCGCGGCGGCGGCGUUUGUUGUUGUUGUGAGAAGGAACAUGAGGAUCACCCAUGUGUGCC	62.7	295	–	–
CUUUUGUGAGGAUAUCAGUAGUAGAACAAUAGUACUACUACUGAGAAGGCACAUGAGGAUCACCCAUGUACCUC	19.4	69.7	–	–
AGUCGGAGCAGAGGAUAUUACAUGAGGAUCACCCAUGUAAUAAAUGGAAGCUGGAAACAGCAAUGUAAGAAGGCUGCUCCGACA	16.4	47.9	–	–
CCGGGCAUCGGCCCAUCUAGGCGAAGAAGGGACACGGCCAAGAUCUCACAUGAGGAUCACCCAUGUCAGGAUAUUUGGUUGGAU	6.56	10.3	–	–
AGUGACUACGUAGGAUAUUAAAUCAUGUACUACAUGAGGAUCACCCAUGUUAAUUUAACAUCAGCUGAGAAGGACGUGGUCACA	–	–	20.6	11.6
CAGUACUGAGGAUAUACAUGAGGAUCACCCAUGUGUUCCUUGUAGGAUAUGCGCAAAAGUAGAAGGCAGAAGGAGAUGUGCCUA	6.59	6.3	–	–
UUUUAUUGCAAGGAUAUGCAAAUUAUUAUUAAUGCAGAAGGUGCUACAUGAGGAUCACCCAUGUUUCUGGGUUU	98.2	308	–	–
GGUCAUCAAGUCAGGAUAUCGUCUGGUCGAUCAGGCGAGAAGGGACAUGAGGAUCACCCAUGUCGACUCAUCAG	28.7	127	–	–
ACAUGAGGAUCACCCAUGUUGAAUGAGGAUAUUUGACUGCGCAUGAGGUUCUCCCAUGUUCAACCGGAGAAGGUAUUAAUAAUU	–	–	267	160
AGACCGCUACGCCGGUUUCACGCACAGGAUAUGCGGUUACAUGAGGAUCACCCAUGUGGCCAUGUGCAGAAGGGUGGUUCGUUA	–	–	36.1	11.5
UGGCUACAUGAGGAUCACCCAUGUCAGGAUAUGCCGUCGGCUUGCCUUCGUCGUUCGGGUAGAAGGGACUGCGG	28.1	28.1	–	–
UCGUGAAGGACAGGAUAUGGACAUGAGGAUCACCCAUGUACAUGGGAAUAUAUACUGAAUUUGUACUAGAAGGGUUACAUAAAU	26.1	20.1	–	–

Sequence	apparent Kd [1] [nM]	apparent Kd [2] [nM]	apparent Kd [3] [nM]	apparent Kd [4] [nM]
UUCUUACGAGGAUAUCGAUUGUGGUACAUGAGGAUCACCCAUGUAUGUGAUAUUGUAUUUCGAGAAGGCGUUCAGU	26.4	24.1	–	–
ACGUCUUAGUAGAAGGGACUUCGGCUGGUAAGCAUCAUCUCCUUCUCACAUGAGGAUCACCCAUGUCAGGAUAUACUAAGAGUC	7.24	7.35	–	–
UGGUAACAUGAGGAUCACCCAUGUCAGGAUAUCAGUAAGAAUAGAUUAGAUUAGAAUAUGAGAAGGGACUAUAU	37.3	31.6	–	–
GUUGCUACUGAGGAUAUUAUUUUAUUCGACUGAUAAGAAGGCAGUACAUGAGGAUCACCCAUGUGGGUAGCCAG	23.8	67.8	–	–
AAGGUCAUCUGAGGAUAUCGACCUCAAAGGCUACGAGAAGGCAGACUGACAUGAGGAUCACCCAUGUACCGGGAAGAUGCCUCC	15.8	173	–	–
ACACAACAUGAGGAUCACCCAUGUUUUCGAUUCACAGGAUAUGGGACAUCCGGAGGGUGACCAGAAGGGUGACUCG	–	–	29.9	18.8
AAUAUGUGAGGAUAUAUCCACCGCGUAGGCUCGCGGUGACAAUAGAAGGUACAUGAGGAUCACCCAUGUAGGGA	67.7	36.9	–	–
CCUGAGUCAGGAUAUUGUACCAGCCUGAAGCCAGGCUGACCCAAGAAGGGACAUGAGGAUCACCCAUGUGAAAA	27	25.6	–	–
UUCGAACAAGUCAGGAUAUGGUUAUUGGUGUGUGACUAGAAGGGACAUGAGGAUCACCCAUGUGCACCUACCAU	16	16.7	–	–
UCCUUGUCCUGAGGAUAUCCGCGGUUCCCAAAAGGAGAAGGCAGGACAUGAGGAUCACCCAUGUACCCAGAAAACGUGCAGAGU	36.8	313	–	–
AAUAAACAUGAGGAUCACCCAUGUAAAUGGGUACAAGGAUAUGCGAAAAGAAACAAAGAAGCAGAAGGUGUAAAGA	–	–	836	1040
UAUUAUCACGAAGGAUAUGCUUACAUGAGGAUCACCCAUGUAUGUAUAUUGAUCCAGCGUAUUGAGCAGAAGGUCGUGAGUAAA	21.8	75.8	–	–
CCUAAGGACACAGGAUAUAGCGUGAUGGCUGGACUCCAACGGCGAGCGGCGCUAGAAGGGUGACCACAUGAGGAUCACCCAUGU	–	–	496	195
CUAUUGUGAGGAUAUCAGUAGUAAUACAAUAGUAUUACUACUGAGAAGGCACAUGAGGAUCACCCAUGUUCCUU	14.1	32.8	–	–
CCUCCACAUGAGGAUCACCCAUGUCAGGAUAUCGUGUGUUUUUUUUCGGUCGCGCGUGCGAGAAGGGACGUCUU	22.1	25	–	–
ACAUUGAUUGUGAGGAUAUCGAUGUGAUGGUAUGUCGAGAAGGCACAUGAGGAUCACCCAUGUGGGUGUGGGCA	259	292	–	–
UUUGUCUGUGUGAGGAUAUACUUGUUUGGGUUUUUGUAGAAGGCACAUGAGGAUCACCCAUGUAUUUUGUUGUG	58.3	75.5	–	–
GGUAGCUUCACAGGAUAUGCUAUCCUUUGGGUAGCAGAAGGGUGAUACAUGAGGAUCACCCAUGUGCUGCCAGGGCGUGAGCCC	–	–	286	500
